These results are taken from ChEMBL document CHEMBL3259739, “Synthesis and structure-activity relationship of trisubstituted thiazoles as Cdc7 kinase inhibitors” (Eur J Med Chem, 2014).

Data set [1] addresses Insulin-like growth factor 1 receptor (Homo sapiens) (UniProt P08069). In words: Inhibition of IGF1R (unknown origin) at 1 uM relative to control; values are per cent of control.
The target of data set [2] is Insulin receptor (Homo sapiens) (UniProt P06213). In words: Inhibition of INSR (unknown origin) at 1 uM relative to control; values are per cent of control.
For data set [3], the target named is Bone morphogenetic protein receptor type-1A (Homo sapiens) (UniProt P36894). Nature of the data set: Inhibition of BMPR1A (unknown origin) at 1 uM relative to control; values are per cent of control.
Data set [4] has as its target Cyclin-dependent kinase 2 (Homo sapiens) (UniProt P24941). Nature of the data set: Inhibition of CDK2 (unknown origin) at 1 uM relative to control; values are per cent of control.
The target in data set [5] is Angiopoietin-1 receptor (Homo sapiens) (UniProt Q02763). In words: Inhibition of TIE2 (unknown origin) at 1 uM relative to control. Particulars: values are per cent of control. The method in brief:
(§1)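 KinomeSCAN competitive binding panel of 100 kinases; compounds tested at 1 µM in duplicate; read-out is percent […] control.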

Data set [6] concerns the target Mitogen-activated protein kinase 14 (Homo sapiens) (UniProt Q16539). In words: Inhibition of p38-alpha (unknown origin) at 1 uM relative to control; values are per cent of control.
Data set [7] deals with Mitogen-activated protein kinase kinase kinase 1 (Homo sapiens) (UniProt Q13233). In words: Inhibition of MAP3K1 (unknown origin) at 1 uM relative to control; values are per cent of control.
Data set [8] concerns the target T1, Serine/threonine-protein kinase 4 (Homo sapiens) (UniProt Q13043).
T1 sequence (whole entry): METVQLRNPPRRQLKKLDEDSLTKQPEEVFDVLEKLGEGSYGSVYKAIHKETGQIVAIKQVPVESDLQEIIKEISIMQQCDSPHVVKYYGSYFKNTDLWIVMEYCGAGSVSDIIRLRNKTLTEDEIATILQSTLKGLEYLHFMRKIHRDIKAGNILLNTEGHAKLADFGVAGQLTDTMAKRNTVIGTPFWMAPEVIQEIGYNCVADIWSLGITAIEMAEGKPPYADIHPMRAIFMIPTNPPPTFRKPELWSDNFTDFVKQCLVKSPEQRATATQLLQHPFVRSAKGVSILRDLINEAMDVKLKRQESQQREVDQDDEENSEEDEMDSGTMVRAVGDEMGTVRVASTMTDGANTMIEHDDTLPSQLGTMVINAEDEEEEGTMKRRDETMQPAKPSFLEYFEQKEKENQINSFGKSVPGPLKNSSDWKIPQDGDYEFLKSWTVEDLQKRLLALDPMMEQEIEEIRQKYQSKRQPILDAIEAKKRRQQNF
Nature of the data set: Inhibition of MST2 (unknown origin) at 1 uM relative to control; values are per cent of control.

Data set [9] has as its target Serine/threonine-protein kinase/endoribonuclease IRE1 (Homo sapiens) (UniProt O75460). Nature of the data set: Inhibition of ERN1 (unknown origin) at 1 uM relative to control; values are per cent of control.
Data set [10] concerns the target Interferon-induced, double-stranded RNA-activated protein kinase (Homo sapiens) (UniProt P19525). Nature of the data set: Inhibition of PRKR (unknown origin) at 1 uM relative to control. The note with it: values are per cent of control. The essentials:
as §1

Data set [11] can be described thus: Intrinsic clearance in rat liver microsomes at 1 uM after 30 mins by reverse phase HPLC analysis in presence of NADPH. Type of data set: ADME. Particulars: read-out: CLH. The essentials: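 Reactions were stopped with MeCN after 0 or 30 min. Samples were analysed by reverse-phase HPLC–tandem MS to give intrinsic clearance (µl/min/mg).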
A general note: Liver microsomes are vesicles of endoplasmic reticulum, rich in cytochrome P450 enzymes.

The target in data set [12] is T2, Myotonin-protein kinase (Homo sapiens) (UniProt Q09013).
T2 sequence (whole entry): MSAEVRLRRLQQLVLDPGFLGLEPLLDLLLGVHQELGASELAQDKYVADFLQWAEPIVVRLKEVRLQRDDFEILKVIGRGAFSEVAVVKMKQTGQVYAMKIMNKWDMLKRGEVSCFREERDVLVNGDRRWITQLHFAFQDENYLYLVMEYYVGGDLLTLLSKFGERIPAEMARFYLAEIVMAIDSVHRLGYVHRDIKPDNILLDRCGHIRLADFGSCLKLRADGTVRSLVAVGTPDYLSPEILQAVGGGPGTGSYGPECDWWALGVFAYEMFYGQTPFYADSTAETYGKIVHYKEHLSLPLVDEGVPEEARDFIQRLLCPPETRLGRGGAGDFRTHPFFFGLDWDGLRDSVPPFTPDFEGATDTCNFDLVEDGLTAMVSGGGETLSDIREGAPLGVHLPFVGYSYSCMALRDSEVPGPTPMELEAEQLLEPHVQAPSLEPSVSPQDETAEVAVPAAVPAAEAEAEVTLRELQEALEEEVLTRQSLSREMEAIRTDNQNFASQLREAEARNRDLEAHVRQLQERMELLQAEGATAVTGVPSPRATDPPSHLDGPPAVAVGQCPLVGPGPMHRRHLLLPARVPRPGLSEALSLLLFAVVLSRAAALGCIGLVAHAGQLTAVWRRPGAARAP
Nature of the data set: Inhibition of DMPK (unknown origin) at 1 uM relative to control; values are per cent of control.

The target of data set [13] is Cyclin-dependent kinase 18 (Homo sapiens) (UniProt Q07002). In words: Inhibition of PCTK3 (unknown origin) at 1 uM relative to control. The note with it: values are per cent of control. The method in brief: as §1
Sequence of Cyclin-dependent kinase 18 (Homo sapiens) (Q07002 whole entry): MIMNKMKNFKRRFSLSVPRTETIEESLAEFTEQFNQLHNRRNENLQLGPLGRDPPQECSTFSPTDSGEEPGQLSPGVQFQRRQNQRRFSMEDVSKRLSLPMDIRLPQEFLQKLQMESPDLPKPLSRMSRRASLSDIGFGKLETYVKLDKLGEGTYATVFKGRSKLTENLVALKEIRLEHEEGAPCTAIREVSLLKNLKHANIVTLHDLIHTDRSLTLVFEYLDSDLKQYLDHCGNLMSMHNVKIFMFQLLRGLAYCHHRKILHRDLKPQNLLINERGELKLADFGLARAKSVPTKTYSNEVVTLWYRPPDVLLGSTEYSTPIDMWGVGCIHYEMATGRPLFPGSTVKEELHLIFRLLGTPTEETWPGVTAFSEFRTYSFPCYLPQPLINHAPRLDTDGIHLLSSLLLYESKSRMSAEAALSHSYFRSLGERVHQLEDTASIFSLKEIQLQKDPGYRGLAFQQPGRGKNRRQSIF
Data set [14] concerns the target Mitogen-activated protein kinase kinase kinase 9 (Homo sapiens) (UniProt P80192). In words: Inhibition of MLK1 (unknown origin) at 1 uM relative to control; values are per cent of control.
The target in data set [15] is Vascular endothelial growth factor receptor 2 (Homo sapiens) (UniProt P35968). Nature of the data set: Inhibition of VEGFR2 (unknown origin) at 1 uM relative to control. Particulars: values are per cent of control.

Sequence of Mitogen-activated protein kinase 14 (Homo sapiens) (Q16539 whole entry): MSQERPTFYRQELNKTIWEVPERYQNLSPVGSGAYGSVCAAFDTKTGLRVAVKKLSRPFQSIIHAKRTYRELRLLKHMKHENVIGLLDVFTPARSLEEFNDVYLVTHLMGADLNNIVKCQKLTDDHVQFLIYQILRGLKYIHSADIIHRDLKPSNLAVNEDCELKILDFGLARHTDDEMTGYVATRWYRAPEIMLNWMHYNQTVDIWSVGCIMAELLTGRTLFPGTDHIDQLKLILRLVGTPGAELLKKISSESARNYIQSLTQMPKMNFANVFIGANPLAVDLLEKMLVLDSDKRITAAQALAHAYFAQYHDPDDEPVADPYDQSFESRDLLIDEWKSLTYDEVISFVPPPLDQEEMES
Sequence of Serine/threonine-protein kinase/endoribonuclease IRE1 (Homo sapiens) (O75460 19-977 limits assumed): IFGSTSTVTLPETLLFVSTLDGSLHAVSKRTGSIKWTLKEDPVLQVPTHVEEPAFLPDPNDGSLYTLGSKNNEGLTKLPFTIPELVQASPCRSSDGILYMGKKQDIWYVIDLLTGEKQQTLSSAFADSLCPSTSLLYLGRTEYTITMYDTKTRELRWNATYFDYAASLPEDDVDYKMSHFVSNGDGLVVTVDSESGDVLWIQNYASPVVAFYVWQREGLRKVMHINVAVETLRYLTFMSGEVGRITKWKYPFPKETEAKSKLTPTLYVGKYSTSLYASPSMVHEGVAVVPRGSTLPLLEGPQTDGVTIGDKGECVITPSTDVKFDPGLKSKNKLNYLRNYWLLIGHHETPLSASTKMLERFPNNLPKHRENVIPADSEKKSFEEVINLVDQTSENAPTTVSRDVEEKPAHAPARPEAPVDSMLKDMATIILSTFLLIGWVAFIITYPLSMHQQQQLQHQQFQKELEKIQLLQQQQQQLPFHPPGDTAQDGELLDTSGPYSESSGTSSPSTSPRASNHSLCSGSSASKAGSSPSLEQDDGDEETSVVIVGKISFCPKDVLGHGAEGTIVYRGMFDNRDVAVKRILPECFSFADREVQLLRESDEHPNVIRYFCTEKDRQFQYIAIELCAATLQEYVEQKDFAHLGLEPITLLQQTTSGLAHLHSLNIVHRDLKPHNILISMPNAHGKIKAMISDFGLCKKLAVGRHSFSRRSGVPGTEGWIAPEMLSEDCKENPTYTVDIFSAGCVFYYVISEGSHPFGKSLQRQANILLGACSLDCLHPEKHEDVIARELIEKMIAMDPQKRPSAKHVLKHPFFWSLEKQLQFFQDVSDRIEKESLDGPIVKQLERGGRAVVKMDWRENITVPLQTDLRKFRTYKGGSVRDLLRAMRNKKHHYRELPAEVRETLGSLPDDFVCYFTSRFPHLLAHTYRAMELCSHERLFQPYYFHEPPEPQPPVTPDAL
Sequence of Angiopoietin-1 receptor (Homo sapiens) (Q02763 whole entry): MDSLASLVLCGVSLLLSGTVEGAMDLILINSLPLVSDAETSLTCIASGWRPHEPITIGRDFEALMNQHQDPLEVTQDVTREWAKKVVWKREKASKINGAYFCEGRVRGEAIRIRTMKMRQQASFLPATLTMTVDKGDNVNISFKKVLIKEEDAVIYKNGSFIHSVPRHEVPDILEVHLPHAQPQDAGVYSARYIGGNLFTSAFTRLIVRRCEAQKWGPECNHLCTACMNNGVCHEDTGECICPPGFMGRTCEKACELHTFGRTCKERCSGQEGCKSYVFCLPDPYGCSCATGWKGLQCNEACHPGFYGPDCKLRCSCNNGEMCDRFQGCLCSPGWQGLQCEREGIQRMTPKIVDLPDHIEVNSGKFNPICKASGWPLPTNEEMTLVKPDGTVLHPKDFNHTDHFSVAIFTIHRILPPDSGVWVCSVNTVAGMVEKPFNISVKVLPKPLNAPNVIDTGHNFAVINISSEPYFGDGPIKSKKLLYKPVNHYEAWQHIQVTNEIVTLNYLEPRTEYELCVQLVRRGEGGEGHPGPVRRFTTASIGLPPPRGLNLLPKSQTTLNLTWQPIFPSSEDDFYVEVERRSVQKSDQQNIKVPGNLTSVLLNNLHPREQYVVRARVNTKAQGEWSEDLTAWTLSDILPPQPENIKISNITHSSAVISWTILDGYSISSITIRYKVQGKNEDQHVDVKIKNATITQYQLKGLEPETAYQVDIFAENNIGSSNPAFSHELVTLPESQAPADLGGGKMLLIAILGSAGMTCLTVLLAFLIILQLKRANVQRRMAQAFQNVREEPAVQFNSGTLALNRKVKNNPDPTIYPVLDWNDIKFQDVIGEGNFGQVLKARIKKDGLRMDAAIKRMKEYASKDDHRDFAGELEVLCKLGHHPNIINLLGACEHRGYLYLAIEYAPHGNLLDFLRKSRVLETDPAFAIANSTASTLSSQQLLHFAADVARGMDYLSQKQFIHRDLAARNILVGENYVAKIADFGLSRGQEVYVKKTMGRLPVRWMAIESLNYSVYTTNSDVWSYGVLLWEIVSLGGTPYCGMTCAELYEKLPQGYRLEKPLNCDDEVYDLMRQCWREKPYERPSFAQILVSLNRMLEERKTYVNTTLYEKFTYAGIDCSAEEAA
Sequence of Mitogen-activated protein kinase kinase kinase 9 (Homo sapiens) (P80192 whole entry, looked up): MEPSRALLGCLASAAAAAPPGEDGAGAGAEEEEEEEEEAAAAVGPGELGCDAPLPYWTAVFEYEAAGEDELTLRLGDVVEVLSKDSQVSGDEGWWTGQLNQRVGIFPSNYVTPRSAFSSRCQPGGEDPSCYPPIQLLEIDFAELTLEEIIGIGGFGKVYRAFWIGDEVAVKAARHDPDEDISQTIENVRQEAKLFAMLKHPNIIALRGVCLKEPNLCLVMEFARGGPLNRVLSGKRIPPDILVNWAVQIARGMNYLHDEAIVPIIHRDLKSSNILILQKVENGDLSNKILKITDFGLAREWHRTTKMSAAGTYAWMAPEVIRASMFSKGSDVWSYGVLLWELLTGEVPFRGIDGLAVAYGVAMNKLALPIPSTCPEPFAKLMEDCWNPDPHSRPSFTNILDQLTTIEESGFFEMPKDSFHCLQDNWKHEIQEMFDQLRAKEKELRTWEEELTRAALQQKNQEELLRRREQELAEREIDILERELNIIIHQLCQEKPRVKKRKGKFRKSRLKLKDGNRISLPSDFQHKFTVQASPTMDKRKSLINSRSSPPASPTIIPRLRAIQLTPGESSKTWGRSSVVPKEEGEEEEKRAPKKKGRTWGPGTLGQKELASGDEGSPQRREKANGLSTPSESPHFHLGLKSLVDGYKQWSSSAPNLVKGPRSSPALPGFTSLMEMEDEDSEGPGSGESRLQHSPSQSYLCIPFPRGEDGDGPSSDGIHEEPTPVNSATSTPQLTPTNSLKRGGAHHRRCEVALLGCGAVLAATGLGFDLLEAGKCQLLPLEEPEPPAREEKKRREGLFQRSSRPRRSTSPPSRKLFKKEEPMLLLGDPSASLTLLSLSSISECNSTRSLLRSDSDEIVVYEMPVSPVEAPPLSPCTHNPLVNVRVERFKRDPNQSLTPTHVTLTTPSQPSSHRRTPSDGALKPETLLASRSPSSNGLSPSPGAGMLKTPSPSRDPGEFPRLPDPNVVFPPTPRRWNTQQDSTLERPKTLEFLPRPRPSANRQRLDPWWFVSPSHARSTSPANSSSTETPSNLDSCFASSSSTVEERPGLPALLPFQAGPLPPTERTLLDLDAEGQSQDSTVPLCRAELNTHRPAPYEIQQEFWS
Sequence of Interferon-induced, double-stranded RNA-activated protein kinase (Homo sapiens) (P19525 whole entry): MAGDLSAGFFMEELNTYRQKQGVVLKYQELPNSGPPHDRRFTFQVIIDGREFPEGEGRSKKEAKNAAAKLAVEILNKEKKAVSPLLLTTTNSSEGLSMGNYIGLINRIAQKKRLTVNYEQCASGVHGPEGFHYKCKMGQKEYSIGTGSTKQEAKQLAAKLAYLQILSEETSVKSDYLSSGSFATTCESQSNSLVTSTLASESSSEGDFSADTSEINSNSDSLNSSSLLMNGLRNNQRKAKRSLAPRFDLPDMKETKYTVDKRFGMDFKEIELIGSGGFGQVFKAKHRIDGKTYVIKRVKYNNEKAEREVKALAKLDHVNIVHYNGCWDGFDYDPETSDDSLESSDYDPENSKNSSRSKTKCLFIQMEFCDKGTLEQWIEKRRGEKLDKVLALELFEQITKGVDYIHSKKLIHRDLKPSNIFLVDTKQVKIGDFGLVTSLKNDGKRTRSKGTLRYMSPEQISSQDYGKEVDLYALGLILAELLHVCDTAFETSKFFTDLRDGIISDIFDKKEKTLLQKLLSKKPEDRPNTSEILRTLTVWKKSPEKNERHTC

Turning to `CCOC(=O)c1sc(-c2ccncc2)nc1O`, the residual activity in [1] came out at 85%; in data set [2], 92%; in [3], 82%; in data set [4], 100%; in data set [6] it was 76%; in data set [7], 85%. The residual activity in [8] stood at 84%; in data set [9], 100%; in data set [12] it was 88%; in [14] it was 90%. Further, the residual binding, % of control in data set [5] came out at 67%; in data set [10] it was 92%; in data set [13] it was 76%; in data set [15], 74%. In data set [11], the microsomal CLint at 1 µM was under 14 µL/min/mg.

Consider `NC(=O)c1sc(-c2ccnc(N)n2)nc1-c1ccc(Cl)cc1Cl`, for which the residual activity in data set [1] amounted to 94%; in [2], 78%; in data set [3] it was 94%; in data set [4], 100%; in data set [6] it was 95%; in data set [7], 97%. Moreover, the residual activity in data set [8] was 100%; in data set [9] it was 100%; in data set [12], 100%; in data set [14], 99%. Besides, the residual binding, % of control in data set [5] came to 82%; in [10] it was 68%; in data set [13] it was 100%; in data set [15] it was 56%. Moreover, in [11], the microsomal CLint at 1 µM is 22 µL/min/mg.

On to `COc1ccc(-c2nc(-c3ccnc(N)n3)sc2C(N)=O)c(Cl)c1`, for which the residual activity amounted to 76% in [1]; 82% in data set [2]; 81% in [3]; 84% in [4]; 100% in data set [6]; 93% in [7]. Moreover, the residual activity worked out at 71% in data set [8], 32% in data set [9], 50% in data set [12] and 94% in [14]. In addition, the residual binding, % of control worked out at 99% in data set [5], 92% in data set [10], 100% in data set [13] and 92% in data set [15]. Besides, the microsomal CLint at 1 µM in data set [11] was 99 µL/min/mg.
